Source: PubChem BioAssay
In the library only some 3.7% were active in any assay of this set; here they are far more common.
MC4R barr agon: agonists of human melanocortin 4 receptor (MC4R) beta-arrestin; U2OS MC4R beta-arrestin complementation, luminescence; percent of melanotan II response, DMSO zero; activation, % at 8.9 µM; 360,000 compounds, 0.98% hits;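 active = activation above a per-plate cutoff, the mean activation of sample wells on that plate plus 3 SD, cut at about 8% in these data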
Myeloid diff 2: compounds promoting myeloid differentiation | AID 624256 | ER-HoxA9 myeloid progenitors, lysozyme-GFP differentiation, flow cytometry | 360,000 compounds, 1% hits | calls only at 10 µM;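 active = normalized GFP-positive differentiation at or above the plate's own cutoff, the solvent-only control mean plus 3 SD; inconclusive = no clear call, values can overlap the other calls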;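 note: cells exposed to compound for four days before flow analysis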
MC4R antag cAMP: antagonists of human melanocortin 4 receptor (MC4R). P32245. MC4R-expressing cells, MTII-stimulated cAMP, LANCE TR-FRET. inhibition, % at 6.5 µM. 360,000 compounds, 0.48% hits. AID 540295;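 active = inhibition above its plate's cutoff, the mean of tested wells on that plate plus 3 SD, cut at about 29% in these data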
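material = U2OS cells stably expressing human melanocortin 4 receptor (MC4R) | also added = Melanotan II challenge | dosing = single nominal compound dose of 6.5 µM | detection = TR-FRET with Eu-cAMP and labeled anti-cAMP, 671 nm | replication = singlicate | timing = compound 30 min, challenge 1 h, detection 1 h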
EBI2 antag: blocks human EBI2 receptor beta-arrestin signaling; P32249; AID 651636; 360,000 compounds, 0.81% hits; EBI2 beta-arrestin recruitment, luminescence, 7a,25-OHC stimulated; inhibition, % at 5 µM; in the data active = inhibition above about 38%;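 note: enzyme fragment complementation signal reports receptor beta-arrestin coupling in cells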
Target sequence (P32249 whole entry, looked up, the tested form may be a part): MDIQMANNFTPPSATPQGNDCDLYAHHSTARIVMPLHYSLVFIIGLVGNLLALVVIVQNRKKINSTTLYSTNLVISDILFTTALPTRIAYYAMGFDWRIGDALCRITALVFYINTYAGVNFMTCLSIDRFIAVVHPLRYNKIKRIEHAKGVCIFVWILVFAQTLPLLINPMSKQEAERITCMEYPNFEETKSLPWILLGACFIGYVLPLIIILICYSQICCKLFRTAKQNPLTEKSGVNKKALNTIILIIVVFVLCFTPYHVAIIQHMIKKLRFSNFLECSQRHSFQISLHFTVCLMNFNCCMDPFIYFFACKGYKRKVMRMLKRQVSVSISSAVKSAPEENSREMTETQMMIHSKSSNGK
Granule exo inh: blocks lytic granule exocytosis. AID 651702. 360,000 compounds, 0.66% hits. inhibition, % at 10 µM. TALL-104 LAMP-1 surface exposure, flow cytometry; cells stimulated with thapsigargin and PMA;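 active = inhibition above about 55%, limit read from the data; inconclusive = no clear call, values can overlap the other calls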
Each line names hits and unclear results; the compound was inactive in the other large screens.

NNC(=O)c1ccccc1OCCOc1ccccc1	Granule exo inh 59
COC(=O)c1ccccc1S(=O)(=O)N(Cc1cc2ccc(OC)cc2[nH]c1=O)CC1CCCO1 (stereo not drawn)	none
Brc1ccc(C2=CC(c3cccs3)n3ncnc3N2)cc1 (stereo not drawn)	Myeloid diff 2 active
COCC(C)NC(=O)CCS(=O)(=O)c1nc(-c2ccc(OC)cc2)cc(C(F)(F)F)n1 (stereo not drawn)	Granule exo inh 77.5
COc1cc(NC(=S)N2CCN(C(c3ccccc3)c3ccccc3)CC2)cc(OC)c1	Myeloid diff 2 active
COc1ccc(OC)c(NC(=O)c2cc(-c3cc(C)c(C)cc3O)n[nH]2)c1	none
COc1ccc(O)c(CNc2ccccc2F)c1	none
CN(C)c1ccc(C(C(=O)NCC2CCCO2)N(Cc2ccco2)C(=O)c2snc(C(N)=O)c2N)cc1 (stereo not drawn)	none
Cc1ccc(N(C(=O)c2csnn2)C(C(=O)NC2CCCCC2)c2cccnc2)cc1C (stereo not drawn)	none
CCCCc1cc(=O)oc2cc(OCC(=O)NC3CCN(Cc4ccccc4)CC3)ccc12	Myeloid diff 2 active
Clc1ccc(-c2nc3ccccn3c2CN2CCOCC2)cc1	Myeloid diff 2 active
CCN(CC)C(C)C(=O)Nc1c2c(cc3c1CCC3)CCC2 (stereo not drawn)	Myeloid diff 2 active
O=C1c2ccccc2-c2onc3ccc(N4CCCC4)c1c23	Myeloid diff 2 active
CC(c1ccccc1)N(CC(=O)NC1CCCCC1)S(=O)(=O)c1cccc(C(F)(F)F)c1 (stereo not drawn)	none
CCn1c(=O)c2cc(C(=O)N3CCN(C)CC3)sc2c2ccccc21	none
Cc1cc(=O)[nH]c(SCC(=O)NN(c2ccccc2)c2ccccc2)n1	none
Cc1cccc(C(=O)N2CCN(c3ccc([N+](=O)[O-])c(NCc4ccco4)c3)CC2)c1	none
COc1ccc(-c2cc(C(F)(F)F)nc(S(C)(=O)=O)n2)cc1	none
N#CC1=C(N)NC(=S)C(C(N)=O)C1c1ccc(Cl)cc1Cl (stereo not drawn)	Granule exo inh 99
O=C(O)CN(CC(=O)O)CC(=O)O	Myeloid diff 2 active
COc1ccc(C(=S)N2CCOCC2)cc1OS(=O)(=O)c1ccc(Br)cc1	none
CCOc1ccc(C(=O)NC(=S)Nc2ccccc2N2CCCCC2)cc1[N+](=O)[O-]	none
COc1cccc(NC(=O)CN(C)CC(=O)Nc2ccc(C)c([N+](=O)[O-])c2)c1	Myeloid diff 2 active
O=C(Nc1ccc2c(c1)C(=O)OC2)c1ccc(F)cc1F	none
O=C(COc1ccccc1)N[C@@H]1c2ccccc2CC[C@H]1OCc1ccccc1	none
C[C@H](CO)N1C[C@H](C)[C@@H](CN(C)S(=O)(=O)c2ccccc2)Oc2c(NC(=O)c3ccncc3)cccc2C1=O	none
CCCCNC(=O)c1ccc(/C=C2\Oc3ccccc3N(C)C2=O)cc1	MC4R barr agon 9.2
Cn1cccc1/C=C1\SC(=Nc2ccccc2)NC1=O	Myeloid diff 2 inconclusive, Granule exo inh 56
CC1N(C)c2cccc3cccc(c23)N1C	Myeloid diff 2 active
CN1CCN(S(=O)(=O)c2cccc(C(=O)Nc3cc(C(F)(F)F)ccc3N3CCCCC3)c2)CC1	Myeloid diff 2 active
COc1nc(N)nc(NC(=O)c2cccs2)c1N=O	Myeloid diff 2 inconclusive, Granule exo inh 105
Oc1ccccc1/C=N/Nc1cccc2cccnc12	Myeloid diff 2 active
Cc1ccc(Cc2cnc(NC(=O)c3ccco3)s2)cc1	none
Cc1ccc(-n2cc(CNCC3CC(=O)N(C4CC4)C3)c(-c3cccc(C)c3)n2)cc1 (stereo not drawn)	none
CC(NC(=O)/C(C#N)=C/c1ccc([N+](=O)[O-])o1)c1ccccc1 (stereo not drawn)	Myeloid diff 2 inconclusive, Granule exo inh 67
CC(=O)Nc1ccc2c3c(cccc13)C(=O)N(c1ccccc1)C2=O	none
COc1ccc(N=C2S/C(=C\c3ccc(Cl)c([N+](=O)[O-])c3)C(=O)N2CCN(C)C)cc1	EBI2 antag 62, Granule exo inh 73
COc1ccc(NC(=O)c2cc3sccc3n2Cc2ccc(F)cc2)cc1OC	none
CCN(CC(=O)NCc1ccc(F)cc1)CC(=O)Nc1ccccc1-c1ccccc1	Myeloid diff 2 active
Nc1[nH]c(C(=O)c2ccccc2)c(-c2c(F)cccc2F)c1C(=O)c1ccc(Cl)c(Cl)c1	none (no result: MC4R barr agon, MC4R antag cAMP)
CN(C)c1cc[n+](Cc2c(Cl)cccc2Cl)cc1	Myeloid diff 2 active
Cc1cc2nc3c(=O)[nH]c(=S)[nH]c3nc2cc1NC(=O)C(F)(F)F	none
CC(=O)OCCNc1cc(SCc2ccco2)c2nonc2c1[N+](=O)[O-]	none
C=CCNC(=S)NNC(=O)c1ccc(=O)n(Cc2ccc(Cl)cc2Cl)c1	none
COc1ccc(CNC(=O)C2CCN(C(=O)c3cccc(Cl)c3)CC2)cc1	none
COc1ccc(NC(=O)Nc2ccccc2SC)cc1	none
COc1ccc(NS(=O)(=O)c2cc(NC(=O)C3CC3)ccc2N2CCCCC2)cc1	Myeloid diff 2 active
O=C(/C=C/c1ccccc1[N+](=O)[O-])OCC(=O)N1CCN(c2ccccc2)CC1	none
O=C(Nc1nccs1)c1cc2sccc2n1Cc1ccc(F)cc1	MC4R barr agon 8.9
CCn1nc(NC(=O)Cc2ccc(OC)cc2)c2cc3cc(C)ccc3nc21	none
CC(C)(C)OC(=O)C[C@H]1C/C=C\C[C@H](CC(=O)NCCO)C(=O)N2CCC[C@@H]2COC1=O	none
CSc1nsc(/C=C/Nc2ccc(F)cc2)c1C#N	Myeloid diff 2 active
CCCCNc1nc(NCc2ccccc2)nc2ccccc12	Myeloid diff 2 active (no result: MC4R barr agon, MC4R antag cAMP)
CC1(C)Cc2c(c(N3CCOCC3)nc3sc(-c4ccc(C(=O)O)o4)c(N)c23)CO1	Myeloid diff 2 active
O=C(COc1ccccc1)N[C@@H]1c2ccccc2CC[C@@H]1OCc1ccccc1	MC4R barr agon 8.4
Nc1sccc1C(=O)NCc1ccccc1	Myeloid diff 2 active (no result: MC4R barr agon, MC4R antag cAMP)
CCOc1ccc2c(c1)/C(=C(\C(Cl)=C(Cl)Cl)[N+](=O)[O-])N2	Myeloid diff 2 active
Cc1ccc2c(c1)C(N1CCCC1=O)CC(c1ccco1)N2 (stereo not drawn)	Granule exo inh 87.3
CC(C)CN(C(=O)COC(=O)c1ccccn1)c1c(N)n(Cc2ccccc2)c(=O)[nH]c1=O	none
COc1cccc(NC(=O)CCC2CCN(C(=O)C(OC)c3ccccc3)CC2)c1 (stereo not drawn)	none
Nc1cccc2c1C(=O)N(CCOc1ccc(F)cc1)C2=O	none
NC(=O)C1(N2CCCCC2)CCN(S(=O)(=O)c2cc(Cl)sc2Cl)CC1	none
COc1ccc(S(=O)(=O)N(C)CC(=O)Nc2ccc(C(N)=O)cc2)cc1OC	none
N#Cc1c(C(F)(F)F)cc(-c2ccco2)nc1SCc1ccccn1	Myeloid diff 2 active
COc1ccc(OC)c(S(=O)(=O)NC(=O)C2(C)CCN2C(=O)C2(c3ccc(Cl)cc3)CC2)c1 (stereo not drawn)	none
CCCCCCn1ccc(=N)cc1	Myeloid diff 2 inconclusive
